Data set [1] can be described thus: Diuretic activity at 40 mg/kg (screening dose-84 umol/kg) in male […] in a one stage experiment; T/C = urine vol of treated rats / urine vol of control rats. The data set is classed as functional. The method, boiled down:
(§1)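 40 mg/kg given by gavage in 25 mL/kg 0.9% saline with 0.5% (carboxymethyl)cellulose. Four rats per agent, two per metabolism cage; 20 controls; 5 h urine. T/C = treated/control urine volume. Stage-1 T/C of 1.66 or more leads to stage 2; product T/C1·T/C2 of 3.34 or more counts as active.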

Data set [2] in a line: Diuretic activity at 40 mg/kg (screening dose-90.1 umol/kg) in […] in a one stage experiment; T/C = urine vol of treated rats / urine vol of control rats. The class given is functional. The method, boiled down: as §1
Data set [3] is described as follows: Diuretic activity at 40 mg/kg (screening dose-84.7 umol/kg) in […] in a one stage experiment; T/C = urine vol of treated rats / urine vol of control rats. The class given is functional. The method, boiled down:
as §1

Data set [4] concerns Rattus norvegicus. Briefly: Mean excretion of chloride in conscious rats at a dose of 100 mg/kg given orally. The data set is classed as ADME, organism-based. Details: dose 100 mg/kg, route oral. Conditions: in vivo, po. Put shortly:
(§2)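 Secondary dose-response in male Sprague-Dawley rats (~160 g), fasted and hydrated as in the primary screen. Oral gavage at 0.3-100 mg/kg in 25 mL/kg saline/0.5% CMC, three cages of two rats per dose. Urine collected 5 h; Na, K, Cl, HCO3 measured. Values are mean excretion (mequiv), compared with controls at P < 0.05.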

Data set [5] concerns Rattus norvegicus. Briefly: Mean excretion of chloride in conscious rats at a dose of 3.0 mg/kg given orally. Details: dose 3 mg/kg, route oral. The following applies: in vivo, po. The data set is classed as ADME, organism-based. Put shortly:
as §2

The subject of data set [6] is Rattus norvegicus. Nature of the data set: Mean excretion of potassium in conscious rats at a dose of 100 mg/kg given orally. The class given is ADME, organism-based. Details: dose 100 mg/kg, route oral. Conditions: in vivo, po. Put shortly: as §2
Data set [7] is filed under the species Rattus norvegicus. Briefly: […]. The data set is classed as ADME, organism-based, Urine. Details: dose 10 mg/kg, route oral. Conditions: in vivo, po, 10 mg/kg. The method, boiled down:
(§3)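 Male Sprague-Dawley rats, about 160 g, fasted 24 h and water withheld 1 1/2 h beforehand; food and water withheld during the test. Dosing by gavage with 25 mL/kg 0.9% saline containing 0.5% (carboxymethyl)cellulose, agent dissolved or suspended. Three cages of two rats each per dose, held in metabolism cages. Urine collected over 5 h. Volume given in mL, Na+ in mequiv. Significance versus control at P < 0.05.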

The species entered for data set [8] is Rattus norvegicus. Briefly: […]. The data set is classed as ADME, organism-based, Urine. Details: dose 1 mg/kg, route oral. The following applies: in vivo, po, 1 mg/kg. The method, boiled down:
(§4)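 Dose-response test in male Sprague-Dawley rats of about 160 g, fasted 24 h, with water withheld 1½ h before and during the test. Each rat got a single gavage of 25 mL/kg 0.9% saline with 0.5% carboxymethylcellulose carrying the agent (0.3–100 mg/kg range). Rats were housed two per metabolism cage, and urine was collected for 5 h. Mean urine volume (mL) was compared with controls (P < 0.05).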

The test system of data set [9] is Rattus norvegicus. Briefly: Mean excretion of potassium in conscious rats at a dose of 3.0 mg/kg given orally. Details: dose 3 mg/kg, route oral. The class given is ADME, organism-based. The following applies: in vivo, po. Put shortly: as §2
Data set [10] has as its system Rattus norvegicus. Nature of the data set: (§5) Mean excretion of Cl- in conscious rats at a dose of 0.3 mg/kg given orally. The data set is classed as ADME, organism-based, Urine. Conditions: in vivo, po. Details: dose 0.3 mg/kg, route oral. Put shortly: as §4
The test system of data set [11] is Rattus norvegicus. Nature of the data set: Mean excretion of sodium in conscious rats at a dose of 10 mg/kg given orally. The class given is ADME, organism-based. Details: dose 10 mg/kg, route oral. The following applies: in vivo, po. Put shortly:
as §3

In data set [12] the test system is Rattus norvegicus. Briefly: Mean excretion of […] in conscious rats at a dose of 1.0 mg/kg given orally. The data set is classed as ADME, organism-based. Details: dose 1 mg/kg, route oral. The following applies: in vivo, po. Put shortly:
as §3

The test system of data set [13] is Rattus norvegicus. Briefly: Mean excretion of potassium in conscious rats at a dose of 1.0 mg/kg given orally. The following applies: in vivo, po. The data set is classed as ADME, organism-based. Details: dose 1 mg/kg, route oral. Put shortly:
as §2

The test system of data set [14] is Rattus norvegicus. Briefly: Mean excretion of potassium in conscious rats at a dose of 0.3 mg/kg given orally. The data set is classed as ADME, organism-based. Details: dose 0.3 mg/kg, route oral. The following applies: in vivo, po. The method, boiled down: as §2
For data set [15], the species on record is Rattus norvegicus. Briefly: […]. The data set is classed as ADME, organism-based, Urine. Details: dose 100 mg/kg, route oral. The following applies: in vivo, po, 100 mg/kg. Put shortly: as §3
The subject of data set [16] is Rattus norvegicus. Briefly: Mean excretion of potassium in conscious rats at a dose of 30 mg/kg given orally. The class given is ADME, organism-based. Details: dose 30 mg/kg, route oral. Conditions: in vivo, po. Put shortly: as §2
Data set [17] has as its system Rattus norvegicus. Briefly: Mean excretion of sodium in conscious rats at a dose of 0.3 mg/kg given orally. Conditions: in vivo, po. The data set is classed as ADME, organism-based. Details: dose 0.3 mg/kg, route oral. The method, boiled down: as §3
For data set [18], the system named is Rattus norvegicus. Briefly: Mean excretion of chloride in conscious rats at a dose of 10 mg/kg given orally. Details: dose 10 mg/kg, route oral. The class given is ADME, organism-based. The following applies: in vivo, po. Put shortly: as §2
Data set [19] deals with Rattus norvegicus. Nature of the data set: Mean excretion of potassium in conscious rats at a dose of 10 mg/kg given orally. The data set is classed as ADME, organism-based. Details: dose 10 mg/kg, route oral. The following applies: in vivo, po. Put shortly:
as §2

Data set [20] concerns Rattus norvegicus. Nature of the data set: Mean excretion of sodium in conscious rats at a dose of 100 mg/kg given orally. The data set is classed as ADME, organism-based. Details: dose 100 mg/kg, route oral. Conditions: in vivo, po. The method, boiled down: as §3
Data set [21] is filed under the species Rattus norvegicus. Briefly: […]. The class given is ADME, organism-based, Urine. Details: dose 30 mg/kg, route oral. Conditions: in vivo, po, 30 mg/kg. The method, boiled down: as §3
For data set [22], the species on record is Rattus norvegicus. Nature of the data set: […]. The class given is ADME, organism-based, Urine. Details: dose 0.3 mg/kg, route oral. The following applies: in vivo, po, 0.3 mg/kg. The method, boiled down: as §4
The test system of data set [23] is Rattus norvegicus. Nature of the data set: Mean excretion of chloride in conscious rats at a dose of 30 mg/kg given orally. The class given is ADME, organism-based. Details: dose 30 mg/kg, route oral. The following applies: in vivo, po. The method, boiled down: as §2
Data set [24] is filed under the species Rattus norvegicus. Nature of the data set: […]. Conditions: in vivo, po, 3 mg/kg. Details: dose 3 mg/kg, route oral. The class given is ADME, organism-based, Urine. Put shortly:
as §3

Data set [25] has as its system Rattus norvegicus. Briefly: Mean excretion of sodium in conscious rats at a dose of 3.0 mg/kg given orally. The class given is ADME, organism-based. Details: dose 3 mg/kg, route oral. Conditions: in vivo, po. The method, boiled down: as §3
The subject of data set [26] is Rattus norvegicus. Nature of the data set: Mean excretion of chloride in conscious rats at a dose of 1.0 mg/kg given orally. Details: dose 1 mg/kg, route oral. The class given is ADME, organism-based. Conditions: in vivo, po. The method, boiled down: as §2
Data set [27] concerns Rattus norvegicus. Nature of the data set: Mean excretion of sodium in conscious rats at a dose of 30 mg/kg given orally. The data set is classed as ADME, organism-based. Details: dose 30 mg/kg, route oral. Conditions: in vivo, po. The method, boiled down: as §3
Data set [28] is described as follows: as §5. The class given is functional, Urine. The following applies: route oral. The method, boiled down:
as §4

The nature of data set [29]: Mean excretion of Cl- in conscious rats at a dose of 1.0 mg/kg given orally. The data set is classed as functional, Urine. The following applies: route oral. The method, boiled down:
as §4

As to `CN(C)CC(c1ccccc1)c1nnc2n1-c1ccc(Cl)cc1C(c1ccc(Cl)cc1)=NC2` (centres undefined), the “T/C 1” value in data set [1] is 1.49.
Take `Clc1ccc2c(c1)C(c1ccccc1)=NCc1nnc(C(CN3CCCC3)c3ccccc3)n1-2` (centres undefined): in [2], the “T/C 1” value came to 1.33.
For `COc1cccc(C2=NCc3nnc(C(CN(C)C)c4ccccc4)n3-c3ccc(Cl)cc32)c1` (centres undefined), the “T/C 1” value in [3] turned out to be 1.34.
Regarding `Nc1nc(N)c2nc(-c3ccccc3)c(N)nc2n1`, the “Mean excretion of Cl-” value in [4] amounted to 0.7 m equiv; in data set [5] it was 0.74 m equiv; in data set [10] it was 0.47 m equiv; in data set [18] it was 0.81 m equiv; in data set [23], 1.15 m equiv; in data set [26], 0.68 m equiv. For the same compound, the “Mean excretion of K+” value is listed as 0.06 m equiv in data set [6]; 0.1 m equiv in data set [9]; 0.1 m equiv in data set [13]; 0.12 m equiv in [14]; 0.04 m equiv in data set [16]; 0.08 m equiv in data set [19]. Moreover, the Mean urine volume in data set [7] worked out at 6.45 mL; in data set [8] it was 3.5 mL; in data set [15] it was 7.01 mL; in data set [21], 9.28 mL; in [22] it was 2.22 mL; in data set [24], 4.32 mL. For the same compound, the “Mean excretion of Na+” value is reported as 1 m equiv in data set [11]; 0.6 m equiv in [12]; 0.4 m equiv in data set [17]; 0.88 m equiv in [20]; 0.83 m equiv in data set [25]; 1.41 m equiv in data set [27].
On to `NS(=O)(=O)c1cc(C(=O)O)c(NCc2ccco2)cc1Cl` [FUROSEMIDE], for which the “Mean excretion of K+” value in [6] was found to be 0.67 m equiv; in data set [9], 0.27 m equiv; in data set [13], 0.21 m equiv; in [14], 0.22 m equiv; in data set [16], 0.46 m equiv; in data set [19], 0.34 m equiv. In addition, the Mean urine volume in data set [7] was 8.48 mL; in data set [15] it was 27.8 mL; in data set [28], 4.45 mL; in [29] it was 4.7 mL; in [21], 18.3 mL; in data set [24], 5.23 mL. The “Mean excretion of Na+” value in data set [11] was 1.13 m equiv; in [12] it was 0.83 m equiv; in data set [17] it was 0.82 m equiv; in data set [20] it was 3.52 m equiv; in data set [25], 0.86 m equiv; in data set [27] it was 2.37 m equiv.
`NS(=O)(=O)c1cc2c(cc1Cl)NCNS2(=O)=O` [HYDROCHLOROTHIAZIDE]: the “Mean excretion of Cl-” value stood at 2.09 m equiv in data set [4]; 1.78 m equiv in [5]; 1.42 m equiv in data set [10]; 1.91 m equiv in data set [18]; 2.03 m equiv in [23]; 1.77 m equiv in [26]. In addition, the “Mean excretion of K+” value in [6] is reported as 0.36 m equiv; in [9] it was 0.34 m equiv; in data set [13] it was 0.32 m equiv; in [14] it was 0.26 m equiv; in [16], 0.3 m equiv; in data set [19], 0.31 m equiv. For the same compound, the Mean urine volume turned out to be 9.24 mL in [7]; 10.61 mL in data set [15]; 7.18 mL in [28]; 8.87 mL in data set [29]; 10.03 mL in data set [21]; 8.48 mL in data set [24]. Besides, the “Mean excretion of Na+” value in [11] amounted to 1.86 m equiv; in [12], 1.59 m equiv; in data set [17], 1.32 m equiv; in data set [20] it was 1.9 m equiv; in data set [25] it was 1.66 m equiv; in data set [27], 1.86 m equiv.

Source of the values: ChEMBL document CHEMBL1124476, “1-(2-aminoethyl)-6-aryl-4H- [1,2,4]triazolo[4,3-a][1,4]benzodiazepines with diuretic and natriuretic activity” (J Med Chem, 1989).
